Source: PubChem
SENP6 inh – inhibitors of human SENP6 protease. Q9GZR1. Recombinant SENP6 catalytic domain, aminoluciferin luminescence. inhibition, % at 10 µM. actives 1.8% (n = 330,000). AID 2599;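 active = inhibition above about 50% at the single tested dose, limit read from the data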;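 also: plate controls were DMSO wells with enzyme for no effect and DMSO wells lacking enzyme for full effect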
SENP7 block – blocks the human protease SENP7 | recombinant SENP7, Z-RLRGG-aminoluciferin luminescence, 40 min | inhibition, % at 5 µM | actives 1.5% (n = 330,000) | AID 434973;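 active = inhibition above about 50% at the single test dose, limit read from the data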;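 also: plate controls were DMSO with enzyme for no effect and no enzyme buffer wells for full effect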
Target sequence (Q9BQF6 706-1050 limits assumed): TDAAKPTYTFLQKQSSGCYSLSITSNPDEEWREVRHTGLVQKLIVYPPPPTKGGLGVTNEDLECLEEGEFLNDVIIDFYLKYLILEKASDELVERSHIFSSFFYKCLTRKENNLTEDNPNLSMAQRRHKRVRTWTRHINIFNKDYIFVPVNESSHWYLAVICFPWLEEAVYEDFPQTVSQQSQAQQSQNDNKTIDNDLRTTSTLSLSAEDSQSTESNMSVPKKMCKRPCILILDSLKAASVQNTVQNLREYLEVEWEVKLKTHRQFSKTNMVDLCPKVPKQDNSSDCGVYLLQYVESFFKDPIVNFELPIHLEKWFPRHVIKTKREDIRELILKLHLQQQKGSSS
Apaf-1 inh – human Apaf-1 inhibition; O14727; reconstituted apoptosome caspase-3 activity, DEVD-Rh110 fluorescence; inhibition, % at 20 µM; actives 0.71% (n = 330,000); active = inhibition of at least 40% at 20 µM;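 also: plate controls were DMSO wells for no effect and DEVD-CHO caspase inhibitor wells for full effect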
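Medium: Hepes buffer, pH 7.5 / System: biochemical Apaf-1 apoptosome reconstitution / Measured by: Rh110 fluorescence, excitation 480 nm, emission 540 nm / Times: compound with Apaf-1, dATP, procaspase-3 30 min, then 50 min reaction, room temperature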
SENP8 block-1 – blocks the human protease SENP8; Q96LD8; purified SENP8, Z-RLRGG-aminoluciferin cleavage, luminescence; inhibition, % at 10 µM; actives 1.2% (n = 330,000); in the data active = inhibition above about 50%
Target sequence (Q96LD8 whole entry, looked up): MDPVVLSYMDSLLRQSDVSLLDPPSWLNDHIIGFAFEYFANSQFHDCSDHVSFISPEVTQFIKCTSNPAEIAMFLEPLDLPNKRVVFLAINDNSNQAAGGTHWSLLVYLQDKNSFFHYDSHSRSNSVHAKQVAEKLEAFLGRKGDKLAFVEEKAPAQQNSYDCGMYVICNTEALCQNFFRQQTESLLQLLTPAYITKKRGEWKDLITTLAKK
SENP8 block-2 – blocks human SENP8 cleavage of Nedd8 substrate; Q96LD8; recombinant SENP8, Nedd8 substrate fluorescence; inhibition, % at 20 µM; actives 0.64% (n = 360,000); in the data active = inhibition mostly above about 40%, no sharp cut-off; inactive = mostly below about 27%
UBC13 inh – blocks human UBC13 polyubiquitin chain formation. P61088. TR-FRET. inhibition, % at 20 µM. actives 0.47% (n = 330,000). AID 485273; in the data active = inhibition above about 45%, passing the limit was not always enough
SENP8 confirm – human SENP8 inhibition, confirmed | Recombinant SENP8, Z-RLRGG-aminoluciferin luminescence, 60 min | inhibition, % at 12.5 µM | AID 488912 | actives 40% (n = 6,200) | shares compounds with SENP7 block;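 active = mean inhibition across replicates above about 50%, limit read from the data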
SENP6 conf – human SENP6 inhibition, confirmed | shares compounds with SENP7 block | recombinant SENP6, Z-RLRGG-aminoluciferin luminescence | inhibition, % at 12.5 µM | actives 58% (n = 6,200)
SENP7 confirm – confirmation of human SENP7 protease inhibitors | recombinant SENP7, Z-RLRGG-aminoluciferin luminescence, 40 min | actives 69% (n = 6,200) | AID 488917 | inhibition, % at 12.5 µM | shares compounds with SENP7 block
Casp3 SENP sel – inhibits human caspase-3 in SENP selectivity test | shares compounds with SENP7 block | purified caspase-3, Z-DEVD-aminoluciferin luminescence, 60 min | actives 60% (n = 6,200) | inhibition, % at 12.5 µM;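 active = mean inhibition above about 50%, limit read from the data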;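 also: plate controls were enzyme with DMSO for no effect and wells without caspase-3 for full effect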
Luc interf – interferes with luciferase luminescence in SENP counter-screen | shares compounds with SENP7 block | Pre-incubated SENP8/Z-RLRGG-aminoluciferin, luciferase luminescence interference | inhibition, % at 12.5 µM | actives 39% (n = 6,200) | AID 488919;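 active = mean inhibition above about 50% when retested at one dose, limit read from the data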;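 also: plate controls were DMSO wells with completed reaction for no effect and substrate without enzyme for full effect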
An asterisk follows results filed as active; . = no result given. In the library only some 3% were active in any assay of this set; here they are far more common.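 The calls were made as follows, unless noted: active = mean inhibition above about 50% in the one-dose retest (limit read from the data); inactive = the rest.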

SMILES	SENP6 inh	SENP7 block	Apaf-1 inh	SENP8 block-1	SENP8 block-2	UBC13 inh	SENP8 confirm	SENP6 conf	SENP7 confirm	Casp3 SENP sel	Luc interf
O=C(Nc1ccccc1)c1ccc(CSc2ncccn2)cc1	89*	91*	7	85*	16	-11	72*	86*	96*	90*	28
Cn1cc(Br)c(C(=O)Nc2ncc(Br)s2)n1	28	70*	-13	-9	-23	5	-6	-2	-3	16	-1
Cc1ccc([C@@H]2C[C@H]3CN(Cc4cccc(Cl)c4)C(=O)[C@]34CCCN24)o1	64*	-5	-17	4	1	1	-14	-11	-11	-6	-11
Cc1cc(C(=O)COC(=O)c2ccc3c(c2)OCO3)c(C)n1Cc1cccs1	-69	-5	17	-3	5	-4	.	.	.	.	.
O=C(Nc1cccc(O)c1)c1noc2c1CCCCC2	96*	95*	-10	92*	-7	2	96*	96*	102*	96*	93*
CC(C)(C)C(=O)c1cnc(Nc2ccccc2Cl)s1	90*	83*	10	79*	-390	17	86*	90*	97*	75*	83*
O=c1c2cc([N+](=O)[O-])cc([N+](=O)[O-])c2[nH]n1-c1ccccc1	64*	0	9	46	31	-52	55*	51*	79*	71*	73*
O=C(Nc1nc2c(s1)CCCC2)C1COc2ccccc2O1 (centres undefined)	67*	59*	11	59*	20	-7	75*	73*	92*	67*	32
O=C(c1ccc(CNS(=O)(=O)c2ccc(Br)cc2)cc1)N1CCCC1	2	-3	-11	0	2	0	.	.	.	.	.
O=C1/C(=C/N(C(=O)c2ccco2)c2ccc(Cl)cc2)Sc2ccccc21	.	.	.	.	-152	.	.	.	.	.	.
Cc1ccnn1CC(=O)N/N=C/c1cn[nH]c1-c1ccccc1	-4	-3	6	-7	22	-6	.	.	.	.	.
C/C(=N\Nc1nncc2ccccc12)c1ccc(O)cc1	67*	36	8	4	30	-9	0	-9	40	44	12
COc1ccc(-c2nnc(-c3cc4ccccc4oc3=O)o2)cc1	-7	3	-8	-8	-349	5	.	.	.	.	.
Cc1nc2ccccc2n1/N=C/c1ccc([N+](=O)[O-])s1	73*	11	1	33	34	-11	-9	14	1	-3	-4
CC1=C(C)C(=O)N(c2ccccn2)C1=O	-29	-9	2	-15	10	-6	.	.	.	.	.
COc1ccc2c(c1OC)C(=O)OC2Nc1nc(-c2cc3ccccc3oc2=O)cs1 (centres undefined)	96*	91*	-8	90*	-242	-2	91*	95*	88*	94*	86*
CC(=O)c1cccc2c(O)c(C3=Nc4ccccc4C3=O)[nH]c12	54*	13	14	59*	-1	-216	48	60*	43	46	19
O=C(C=Cc1ccc2c(c1)OCO2)c1ccccc1	.	.	.	.	-57	.	.	.	.	.	.
NC(=S)n1[nH]c(-c2ccc([N+](=O)[O-])cc2)c(N=Nc2cccc([N+](=O)[O-])c2)c1=O	.	.	.	.	38	.	.	.	.	.	.
Cc1ccc(C(=O)Nc2ncc(Cc3ccccc3)s2)o1	71*	63*	7	51*	-10	6	6	68*	92*	62*	56*
O=C(Nc1nc(-c2ccc3c(c2)OCCO3)cs1)c1ccco1	86*	89*	18	83*	-51	5	86*	86*	97*	75*	90*
Cc1nn(-c2ccccc2)c(Cl)c1/C=N/O	-11	6	-9	-4	-1	7	.	.	.	.	.
Cc1ccc(/C=C2\OC(=O)c3ccccc32)cc1	68*	86*	-1	56*	-190	24	0	15	25	30	11
CN(C)CC(=O)c1c(N)n(Cc2ccccc2)c(=O)n(C)c1=O	0	-3	-10	1	19	1	.	.	.	.	.
COc1cccc(C(=O)Nc2cc(Cl)c(O)c(Cl)c2)c1	71*	59*	-11	55*	8	5	64*	64*	89*	85*	68*
SMILES	SENP6 inh	SENP7 block	Apaf-1 inh	SENP8 block-1	SENP8 block-2	UBC13 inh	SENP8 confirm	SENP6 conf	SENP7 confirm	Casp3 SENP sel	Luc interf
CC(=O)Oc1cccc(/C=C2\Sc3ccccc3C2=O)c1	91*	83*	16	89*	-6	9	75*	94*	68*	41	23
CC(C)(C)c1ccccc1OCC(=O)NCCCn1ccnc1	-2	-3	-5	1	12	5	.	.	.	.	.
CCCn1c(SCC(=O)NC(=O)Nc2ccc(C)cc2C)n[nH]c1=O	-6	-2	4	7	8	7	.	.	.	.	.
c1ccc(-c2noc(-c3cccc4ccccc34)n2)nc1	96*	90*	12	89*	-356	10	93*	95*	101*	90*	94*
O=C(Nc1ccc2c(c1)OCO2)Nc1ccc2c(c1)OCO2	3	39	5	6	6	-16	.	.	.	.	.
O=c1[nH]c2cc3c(cc2cc1CN(CCc1ccccc1)C(=S)NCCCN1CCOCC1)OCCO3	.	.	.	.	-338	.	.	.	.	.	.
c1ccc(COc2ccc3nocc3c2)cc1	93*	90*	-1	90*	-28	-5	86*	90*	100*	91*	84*
N#Cc1c(SCc2ccccc2)nc(N2CCOCC2)c2c1CCCC2	-2	-2	6	1	-48	10	.	.	.	.	.
Cc1ccc(/C=N/Nc2nc3ccccc3[nH]2)s1	56*	7	20	56*	-100	-8	68*	61*	84*	44	71*
O=C(Nc1ccccc1O)C(c1ccccc1)c1ccccc1	-4	-2	4	3	13	7	.	.	.	.	.
O=c1oc(Nc2ccccc2F)nc2ccccc12	76*	42	-3	54*	-139	0	4	99*	103*	99*	98*
O=C(NCCOc1ccccc1)c1ccc2c(c1)OCO2	69*	-2	2	50	4	4	50*	48	85*	80*	69*
